The source of these data is ChEMBL document CHEMBL4196042, “Novel indanone derivatives as MAO B/H3R dual-targeting ligands for treatment of Parkinson's disease” (Eur J Med Chem, 2018).

Structures are written as SMILES.

Series [1] concerns the target T1, Amine oxidase [flavin-containing] B (Homo sapiens, UniProt P27338).
T1 sequence (P27338 whole entry): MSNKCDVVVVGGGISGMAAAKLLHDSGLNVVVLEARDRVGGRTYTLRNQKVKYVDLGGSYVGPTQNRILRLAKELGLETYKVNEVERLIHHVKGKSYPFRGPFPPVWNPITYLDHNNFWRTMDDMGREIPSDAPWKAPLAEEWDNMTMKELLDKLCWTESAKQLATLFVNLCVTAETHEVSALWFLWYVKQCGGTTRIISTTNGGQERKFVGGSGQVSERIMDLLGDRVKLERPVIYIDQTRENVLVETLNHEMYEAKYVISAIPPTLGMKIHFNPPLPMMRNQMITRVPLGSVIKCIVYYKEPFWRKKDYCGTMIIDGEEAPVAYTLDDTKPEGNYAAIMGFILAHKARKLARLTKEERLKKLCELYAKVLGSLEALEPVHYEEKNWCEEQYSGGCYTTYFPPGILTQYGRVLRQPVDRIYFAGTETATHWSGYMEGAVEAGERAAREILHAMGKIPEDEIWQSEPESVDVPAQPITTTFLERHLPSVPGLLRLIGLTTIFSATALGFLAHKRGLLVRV
The experiment in a line: Inhibition of human MAO-B expressed in baculovirus infected insect cell membranes at 10 uM using kynuramine as substrate by continuous spectrophotometric method relative to control.

For series [2], the target named is T2, Histamine H3 receptor (Homo sapiens, UniProt Q9Y5N1). Briefly: Displacement of [3H]-N-alpha-methylhistamine from human H3R expressed in HEK293 cell membranes after 90 mins by liquid scintillation counting method. The procedure, abridged:
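Membranes (20 µg) from HEK-293 cells stably expressing human H3R were incubated with 2 nM [3H]-N-α-methylhistamine and at least seven test concentrations. Incubation was 90 min at room temperature, with shaking, in 75 mM Tris/HCl (pH 7.4), 12.5 mM MgCl2 and 100 mM NaCl. Nonspecific binding used 10 µM pitolisant. Counting was by liquid scintillation; Ki came from Cheng-Prusoff on one-site competition fits, at least in duplicate.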

The target of series [3] is T3, Amine oxidase [flavin-containing] A (Homo sapiens, UniProt P21397).
T3 sequence (P21397 whole entry): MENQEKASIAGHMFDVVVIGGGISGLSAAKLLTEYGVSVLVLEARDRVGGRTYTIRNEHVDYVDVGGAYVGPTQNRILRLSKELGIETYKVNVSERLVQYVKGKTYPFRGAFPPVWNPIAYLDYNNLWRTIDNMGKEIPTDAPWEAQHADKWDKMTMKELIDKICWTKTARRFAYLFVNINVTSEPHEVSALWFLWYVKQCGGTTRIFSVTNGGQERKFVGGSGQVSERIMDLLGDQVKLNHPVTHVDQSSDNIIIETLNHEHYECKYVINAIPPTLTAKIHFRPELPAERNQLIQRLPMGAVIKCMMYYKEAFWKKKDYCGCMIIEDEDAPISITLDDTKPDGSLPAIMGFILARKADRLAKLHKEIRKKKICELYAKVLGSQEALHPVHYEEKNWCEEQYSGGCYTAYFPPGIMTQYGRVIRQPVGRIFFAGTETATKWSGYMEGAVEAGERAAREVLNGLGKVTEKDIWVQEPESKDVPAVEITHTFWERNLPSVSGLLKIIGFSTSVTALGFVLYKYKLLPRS
Briefly: Inhibition of human MAO-A expressed in baculovirus infected insect cell membranes at 10 uM using kynuramine as substrate by continuous spectrophotometric method relative to control.

Another series is filed under the species Homo sapiens. The experiment in a line: Selectivity index, ratio of IC50 for human MAO-A expressed in baculovirus infected insect cell membranes without preincubation with enzyme to IC50 for human MAO-B expressed in baculovirus infected insect cell membranes without preincubation with enzyme. The procedure, abridged: (§1)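 Human recombinant membrane-bound MAO A and MAO B were tested with inhibitor at 0.001–100 µM and kynuramine at 2×KM. Conditions were 50 mM potassium phosphate, pH 7.4, 20 min at 37°C, no preincubation, with NaOH stop and fluorimetric 4-hydroxyquinoline read-out. IC50 came from a three-parameter log-inhibitor fit with the bottom fixed at zero, from at least three independent experiments in at least duplicate. SI = IC50 MAO A / IC50 MAO B.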

The target in series [4] is T1, Amine oxidase [flavin-containing] B. The experiment in a line: Reversible inhibition of human MAO-B expressed in baculovirus infected insect cell membranes using excess of kynuramine substrate preincubated for 30 to 60 mins followed by 50 fold compound dilution by fluorimetric method. Put shortly:
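MAO B (10 ng/µL) was preincubated with inhibitor at 10× IC50 for 0, 30 or 60 min at 37°C. […] Residual activity was measured fluorimetrically at saturating kynuramine (10×KM), as % of the matched no-inhibitor control. Data are from at least two independent experiments in duplicate, global fit.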

Series [5] addresses T3, Amine oxidase [flavin-containing] A. The experiment in a line: Inhibition of human MAO-A expressed in baculovirus infected insect cell membranes using kynuramine as substrate after 15 to 20 mins by discontinuous fluorimetric method. The procedure, abridged: as §1
Series [6] deals with T1, Amine oxidase [flavin-containing] B. The experiment in a line: Inhibition of human MAO-B expressed in baculovirus infected insect cell membranes using kynuramine as substrate after 15 to 20 mins by discontinuous fluorimetric method.
For series [7] the target is unchanged. The experiment in a line: Inhibition of human MAO-B expressed in baculovirus infected insect cell membranes using kynuramine as substrate preincubated for 30 mins followed by substrate addition measured after 15 to 20 mins by discontinuous fluorimetric method.
Series [8] has the same target. Briefly: Inhibition of human MAO-B expressed in baculovirus infected insect cell membranes at 2 uM using kynuramine as substrate after 15 to 20 mins by discontinuous fluorimetric method relative to control. The procedure, abridged: (§2)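 Single-point screen (10, 2 or 5 µM) on human recombinant membrane-bound MAO A or MAO B. Kynuramine was used at 2×KM (KM 30 µM for MAO A, 20 µM for MAO B) in 50 mM potassium phosphate, pH 7.4, 37°C for 20 min, started with enzyme and stopped with 2 N NaOH. 4-Hydroxyquinoline was read fluorimetrically (Ex 320, Em 405 nm) as % of no-inhibitor control; at least two independent experiments in duplicate.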

For series [9] the target is unchanged. Briefly: Inhibition of human MAO-B expressed in baculovirus infected insect cell membranes at 5 uM using kynuramine as substrate after 15 to 20 mins by discontinuous fluorimetric method relative to control. Put shortly: as §2
The target of series [10] is T2, Histamine H3 receptor. Briefly: Displacement of [125I]iodoproxyfan from human H3R expressed in CHOK1 cell membranes after 60 mins by gamma counting method.

T2 sequence (Q9Y5N1 whole entry): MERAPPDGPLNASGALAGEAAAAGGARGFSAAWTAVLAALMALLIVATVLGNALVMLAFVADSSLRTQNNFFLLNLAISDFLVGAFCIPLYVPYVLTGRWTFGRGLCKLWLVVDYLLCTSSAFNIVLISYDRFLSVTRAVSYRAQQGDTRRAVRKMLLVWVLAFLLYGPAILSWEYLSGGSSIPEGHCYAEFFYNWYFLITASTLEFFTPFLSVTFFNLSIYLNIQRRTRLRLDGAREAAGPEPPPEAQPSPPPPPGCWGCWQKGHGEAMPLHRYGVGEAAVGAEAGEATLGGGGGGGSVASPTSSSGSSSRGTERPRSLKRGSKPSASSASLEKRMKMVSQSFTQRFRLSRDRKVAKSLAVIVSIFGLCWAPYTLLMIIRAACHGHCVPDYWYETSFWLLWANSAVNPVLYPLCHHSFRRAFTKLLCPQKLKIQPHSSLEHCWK

Turning to `O=C1/C(=C/c2ccccc2)Cc2cc(OCCCN3CCCCC3)ccc21`, the inhibition at 10 µM in series [1] is 51 to 75%; in [3], at most 25%. On Histamine H3 receptor [2], this compound gave an inhibition constant (Ki) of 0.0039 µM.

For `O=C1/C(=C/c2ccccc2)Cc2ccc(OCCCN3CCCCC3)cc21`, the inhibition at 10 µM in series [1] is 51 to 75%; in series [3] it was at most 25%. On Histamine H3 receptor [2], the Ki was found to be 0.039 µM.

Turning to `O=C1/C(=C/c2ccc(OCCCN3CCCCC3)cc2)Cc2ccccc21`, the values for the inhibition at 10 µM in [1] and in series [3] were 51 to 75% and at most 25%, respectively. Also, at Histamine H3 receptor [2], the inhibitory constant (Ki) stood at 0.0021 µM.

In the case of `O=C1/C(=C/c2ccc(OCCCN3CCCCC3)cc2)Cc2ccc(OCc3ccc(Br)cc3)cc21`, in the series listed under Homo sapiens, the Ratio IC50 turned out to be 3.7. The “inhibition (INH)” value in [4] is listed as “Active”. Further, affinity at Histamine H3 receptor [2] was put at a Ki of 0.032 µM. Also, the IC50 was determined as 5.51 µM in [5], 1.46 µM in series [6] and 0.232 µM in [7]. Besides, the inhibition at 2 µM in series [8] is 51 to 75%.

Take `O=C1/C(=C/c2ccc(OCCCN3CCCCC3)cc2)Cc2cc(OCc3ccc(Br)cc3)ccc21`: the Ratio IC50 in the series listed under Homo sapiens is above 36. For the same compound, the “inhibition (INH)” value in series [4] is recorded as “Active”. The compound also gave a Ki on Histamine H3 receptor [2] of 0.0065 µM. In addition, the IC50 is above 10 µM in series [5], 0.276 µM in [6] and 0.262 µM in series [7]. This compound also yielded an inhibition at 5 µM in [9] of 76 to 100%.

`O=C1CCc2ccc(OCCN3CCCC3)cc21`: the inhibition at 10 µM is 26 to 50% in series [1] and at most 25% in [3]. At Histamine H3 receptor [2], the inhibition constant (Ki) is 6.12 µM.

`O=C(c1ccc(OCCCN2CCCCC2)cc1)C1CC1`: the Ratio IC50 in the series listed under Homo sapiens was above 12. The Ki at Histamine H3 receptor [10] turned out to be 0.0016 µM; on Histamine H3 receptor [2], 0.011 µM. The 50% inhibitory concentration (IC50) is above 50 µM in series [5] and 3.88 µM in [6].

Turning to `O=C1/C(=C/c2ccccc2)Cc2ccc(OCCN3CCCCC3)cc21`, the inhibition at 10 µM in series [1] is 76 to 100%; in series [3] it was at most 25%. This compound also showed a Ki on Histamine H3 receptor [2] of 0.696 µM.

On to `O=C1CCc2ccc(OCCCN3CCCCC3)cc21`, for which the values for the inhibition at 10 µM in series [1] and in series [3] were 51 to 75% and at most 25%, respectively. In addition, on Histamine H3 receptor [2], the affinity, expressed as Ki, was 0.304 µM.

Turning to `O=C1CCc2cc(OCCN3CCCCC3)ccc21`, the inhibition at 10 µM is 26 to 50% in series [1] and at most 25% in series [3]. This compound gave a Ki at Histamine H3 receptor [2] of 0.205 µM.

As for `COc1ccc2c(c1)C(=O)/C(=C/c1ccc(OCCCN3CCCCC3)cc1)C2`, the inhibition at 10 µM in series [1] and in series [3] was 51 to 75% each time. On Histamine H3 receptor [2], this compound showed a Ki of 0.011 µM.

With `O=C1CCc2cc(OCCCN3CCCCC3)ccc21`, the inhibition at 10 µM is 26 to 50% in [1] and at most 25% in series [3]. The same compound had a Ki on Histamine H3 receptor [2] of 0.159 µM.

With `COc1ccc2c(c1)C/C(=C\c1ccc(OCCCN3CCCCC3)cc1)C2=O`, the inhibition at 10 µM in [1] was 51 to 75%; in series [3], at most 25%. The Ki on Histamine H3 receptor [2] is 0.033 µM.

For the compound `O=C1CCc2cc(OCCN3CCCC3)ccc21`, the inhibition at 10 µM in [1] was at most 25%; in series [3] it was 26 to 50%. The compound further registered an inhibition constant Ki at Histamine H3 receptor [2] of 0.345 µM.

Take `O=C1/C(=C/c2ccc(OCCCN3CCCCC3)cc2)Cc2cc(F)ccc21`: the Ratio IC50 in the series filed under Homo sapiens was 4.8. In series [1], this compound came in with an inhibition at 10 µM of 76 to 100%. Also, the “inhibition (INH)” value in series [4] is “Active”. The same compound came in with an inhibitory constant (Ki) at Histamine H3 receptor [2] of 0.0022 µM. Further, the figures for the half-maximal inhibitory concentration (IC50) in series [5], in series [6] and in series [7] were 9.18 µM, 1.93 µM and 0.541 µM, respectively.
